The assay has as its target Sigma 2 receptor. In words: Binding affinity for sigma 2 opioid receptor, measured on rat liver membranes using [3H]- DTG as radioligand in the presence of (+)-pentazocine. On the set-up: species or system Membrane. A digest of the protocol:
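Rat liver P2 membranes (male Sprague-Dawley, 300-350 g; 35 µg protein) incubated with 3 nM [3H]DTG plus 100 nM (+)-pentazocine masking σ1 sites, in 50 mM Tris-HCl pH 8.0, 120 min, 25 °C. Test compounds at 0.005-1000 nM (eight concentrations). Nonspecific binding defined with 5 µM DTG. Filtration, scintillation counting. IC50 by nonlinear regression, generally in triplicate. Ki from at least three experiments.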
As for `O=C(Cc1cccc(Cl)c1)NC1CCN(Cc2ccc(I)cc2)CC1`, the Ki was found to be 257 nM.

Take `O=C(Cc1ccc2ccccc2c1)NC1CCN(Cc2ccccc2)CC1`: the inhibitory constant (Ki) is 112 nM.

With `O=C(Cc1ccccc1F)NC1CCN(Cc2ccc(F)cc2)CC1`, the Ki is 140 nM.

As to `O=C(Cc1cccc(F)c1)NC1CCN(Cc2cccc(I)c2)CC1`, the Ki was 50.3 nM.

In the case of `O=C(Cc1cc(=O)oc2cc(O)ccc12)NC1CCN(Cc2ccccc2)CC1`, the Ki was over 1000 nM.

As for `O=C(Cc1ccccc1)NC1CCN(Cc2ccc(C(F)(F)F)cc2)CC1`, the Ki came to 300 nM.

On to `O=C(Cc1ccccc1)NC1CCN(CCc2ccccc2)CC1`, for which the Ki was found to be 107 nM.

For the compound `O=C(Cc1cccc(F)c1)NC1CCN(Cc2ccc(F)cc2)CC1`, the Ki came out at 31 nM.

With `O=C(Cc1ccccc1)NC1CCN(Cc2ccc3ccccc3c2)CC1`, the Ki came to 189 nM.

`O=C(Cc1ccncc1)NC1CCN(Cc2ccccc2)CC1`: the inhibition constant (Ki) is over 1000 nM.

For the compound `O=C(Nc1cccc2ccccc12)NC1CCN(Cc2ccccc2)CC1`, the Ki was 25 nM.

Regarding `O=C(Cc1cccnc1)NC1CCN(Cc2ccccc2)CC1`, the Ki is over 1000 nM.

In the case of `O=C(Cc1ccccc1)NC1CCN(Cc2cccc(I)c2)CC1`, the Ki is 191 nM.

Consider `O=C(Cc1ccsc1)NC1CCN(Cc2ccccc2)CC1`, for which the Ki is 337 nM.

As to `O=C(Cc1c[nH]cn1)NC1CCN(Cc2ccccc2)CC1`, the Ki is over 1000 nM.

As for `O=C(Cc1cccs1)NC1CCN(Cc2ccccc2)CC1`, the Ki amounted to 393 nM.

Take `O=C(Cc1cccc(Cl)c1)NC1CCN(Cc2cccc(I)c2)CC1`: the Ki was determined as 30.3 nM.

On to `O=C(Cc1ccccn1)NC1CCN(Cc2ccccc2)CC1`, for which the inhibitory constant (Ki) was over 1000 nM.

Take `COc1ccc2c(c1)C(CC(=O)NC1CCN(Cc3ccccc3)CC1)CC2=O` (stereo not given): the Ki stood at 416 nM.

In the case of `O=C(Cc1ccccc1)NC1CCN(Cc2ccc(Cl)c(Cl)c2)CC1`, the Ki is 423 nM.

`O=C(Cc1cccc(Cl)c1)NC1CCN(Cc2ccc(F)cc2)CC1`: the Ki was determined as 9.38 nM.

In the case of `O=C(Cc1ccccc1)NC1CCN(Cc2cccc(F)c2)CC1`, the Ki is over 1000 nM.

For `O=C(Cc1ccccc1)NC1CCN(Cc2ccc(I)cc2)CC1`, the Ki came out at 694 nM.

For `O=C(Cc1c[nH]c2ccc(Br)cc12)NC1CCN(Cc2ccccc2)CC1`, the Ki was found to be 678 nM.

For `O=C(Cc1cccc(Br)c1)NC1CCN(Cc2ccc(F)cc2)CC1`, the Ki worked out at 6.06 nM.

On to `O=C(Cc1ccccc1)NC1CCN(Cc2ccc3c(c2)OCO3)CC1`, for which the Ki amounted to 171 nM.

Take `O=C(Cc1cccc2ccccc12)NC1CCN(Cc2ccccc2)CC1`: the inhibitory constant (Ki) was 39.4 nM.

`O=C(Cc1cccc(Br)c1)NC1CCN(Cc2cccc(I)c2)CC1`: the Ki was found to be 59.3 nM.

Turning to `O=C(Cc1ccccc1)NC1CCN(Cc2ccccc2C(F)(F)F)CC1`, the Ki is over 1000 nM.

Turning to `O=C(Cc1c[nH]c2ccccc12)NC1CCN(Cc2ccccc2)CC1`, the Ki is over 1000 nM.

For `O=C(Cc1ccccc1)NC1CCN(Cc2ccc(F)cc2)CC1`, the Ki is 82.9 nM.

As for `O=C(Cc1ccccc1F)NC1CCN(Cc2cccc(I)c2)CC1`, the inhibitory constant (Ki) worked out at 181 nM.

Consider `O=C(Cc1ccccc1F)NC1CCN(Cc2ccc(I)cc2)CC1`, for which the Ki stood at 233 nM.

Turning to `O=C(Cc1cccc(Br)c1)NC1CCN(Cc2ccc(I)cc2)CC1`, the Ki amounted to 90.3 nM.

On to `O=C(Cc1ccccc1)NC1CCN(Cc2ccccc2I)CC1`, for which the Ki stood at 631 nM.

As for `O=C(Cc1ccccc1)NC1CCN(Cc2ccc(F)c(F)c2)CC1`, the Ki was determined as 232 nM.

As to `O=C(Cc1ccccc1)NC1CCN(Cc2ccc([N+](=O)[O-])cc2)CC1`, the Ki was 319 nM.

In the case of `O=C(Cc1ccc(I)cc1)NC1CCN(Cc2ccccc2)CC1`, the Ki came to 61.3 nM.

For `O=C(Cc1cccc(F)c1)NC1CCN(Cc2ccc(I)cc2)CC1`, the Ki stood at 168 nM.

With `O=C(CSc1ncccn1)NC1CCN(Cc2ccccc2)CC1`, the Ki was over 1000 nM.

For the compound `O=C(Cc1ccccc1)NC1CCN(Cc2ccccc2F)CC1`, the Ki was found to be 683 nM.

Take `O=C(Cc1ccccc1)NC1CCN(Cc2cccc(C(F)(F)F)c2)CC1`: the Ki is 513 nM.

For `COc1ccc2[nH]cc(CC(=O)NC3CCN(Cc4ccccc4)CC3)c2c1`, the inhibition constant (Ki) is over 1000 nM.

With `O=C(Cc1ccccc1)NC1CCN(Cc2ccccc2)CC1`, the Ki amounted to 240 nM.

Turning to `OC(CCCN1CCC(O)(c2ccc(Cl)cc2)CC1)c1ccc(F)cc1` (stereo not given) [HYDROXYHALOPERIDOL], the Ki amounted to 28.6 nM.

These data come from ChEMBL document CHEMBL1134305, “Synthesis and structure-activity relationships of N-(1-benzylpiperidin-4-yl)arylacetamide analogues as potent sigma1 receptor ligands” (J Med Chem, 2001).
